Screening results deposited in PubChem by Broad Institute.
HIV Env fusion: inhibitors of HIV-1 Env-driven cell-cell fusion, primary screen, HeLa-JRFL effector, CEM21 target cells, luciferase | inhibition, % at 12.3 µM | 360,000 tested, 1.1% active | AID 651610, 2012;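 active = mean replicate inhibition score of at least 50 and every replicate individually at or above 50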;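 note: 0% = plate neutral controls and 100% = maraviroc near 300 nM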
FGF22 binding-1: binders of human FGF22 protein, primary screen, FGF22 synaptogenesis inhibitor project, biophysical, thermal shift, single point; Fibroblast growth factor 22 (Homo sapiens), Q9HCT0; recombinant FGF22 thermal shift, SYPRO orange fluorescence; percent of sucrose octasulfate shift, DMSO zero; activity (Tm shift, normalised), % at 9.99 µM; 340,000 tested, 1.5% active; AID 651658, 2012;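 active = mean Tm shift, scaled 0 neutral to 100 positive control, at about 1.3% or above, every replicate too, limit read from the data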
Cneo AK release: Cryptococcus neoformans cell lysis inducers, primary screen, AK release luminescence, single concentration; 360,000 tested, 0.2% active; lysis activity, % at 15 µM; AID 651654, 2012; C. neoformans lysis, adenylate kinase release luminescence, 4 h; normalised: neutral wells 0, clomiphene wells 100;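 active = mean lysis activity across replicates of at least 80%, whatever share of replicates individually reach that level; inactive = mean lysis activity below 80%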
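Assay system: C. neoformans cells. Amount: yeast cell density of 5 × 10^6 cells/mL. Technique: AK luminescence. Buffer or medium: YPD. Times: static 4 h at 37 °C with compound, 1 h detection. Dosing: single-point compound dose. Read-out: lysis from increased AK signal.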
PGC1a acetyl inh: inhibitors of PGC1a acetylation signal, primary screen, cell-based, U2OS, AlphaScreen, inhibitor mode. AlphaScreen anti-acetyl-lysine; with virally co-expressed GCN5 acetyltransferase. inhibition, % at 15.6 µM. 350,000 tested, 0.17% active;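 active = every replicate shows inhibition of at least 40%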;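 note: 0% = neutral control wells and 100% = positive control wells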
Ecoli rRNA inh: reduced GFP signal of wild-type E. coli, primary screen, bacterial rRNA inhibitor project, GFP/RFP fluorescence, OD600, single point; GFP signal change (wild-type ribosome), % (concentration not given with the values); AID 720706, 2013; E. coli WT GFP vs humanized-ribosome RFP mutants, 24 h; active compounds read low; DMSO median 0, no signal -100; 350,000 tested, 1.6% active;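 active = significant combined selectivity score with lowered wild-type GFP, culture density cut under 30%, mutant RFP and density less affected; inactive = any of these conditions unmet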
ERAP1 inh: human ERAP1 aminopeptidase inhibitors, primary screen, biochemical, single point, plate reader; AID 652197, 2013; recombinant ERAP1, Leu-AMC fluorescence, 60 min; Endoplasmic reticulum aminopeptidase 1 (Homo sapiens), Q9NZ08; 340,000 tested, 0.15% active; inhibition, % at 10.7 µM;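 active = mean replicate inhibition of at least 30%, or all replicates individually reaching that 30% level; inactive = mean below 30% and not every replicate reaching it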;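 note: 0% = neutral control wells and 100% = L-leucinethiol positive control wells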
Target sequence (Q9NZ08 whole entry, looked up): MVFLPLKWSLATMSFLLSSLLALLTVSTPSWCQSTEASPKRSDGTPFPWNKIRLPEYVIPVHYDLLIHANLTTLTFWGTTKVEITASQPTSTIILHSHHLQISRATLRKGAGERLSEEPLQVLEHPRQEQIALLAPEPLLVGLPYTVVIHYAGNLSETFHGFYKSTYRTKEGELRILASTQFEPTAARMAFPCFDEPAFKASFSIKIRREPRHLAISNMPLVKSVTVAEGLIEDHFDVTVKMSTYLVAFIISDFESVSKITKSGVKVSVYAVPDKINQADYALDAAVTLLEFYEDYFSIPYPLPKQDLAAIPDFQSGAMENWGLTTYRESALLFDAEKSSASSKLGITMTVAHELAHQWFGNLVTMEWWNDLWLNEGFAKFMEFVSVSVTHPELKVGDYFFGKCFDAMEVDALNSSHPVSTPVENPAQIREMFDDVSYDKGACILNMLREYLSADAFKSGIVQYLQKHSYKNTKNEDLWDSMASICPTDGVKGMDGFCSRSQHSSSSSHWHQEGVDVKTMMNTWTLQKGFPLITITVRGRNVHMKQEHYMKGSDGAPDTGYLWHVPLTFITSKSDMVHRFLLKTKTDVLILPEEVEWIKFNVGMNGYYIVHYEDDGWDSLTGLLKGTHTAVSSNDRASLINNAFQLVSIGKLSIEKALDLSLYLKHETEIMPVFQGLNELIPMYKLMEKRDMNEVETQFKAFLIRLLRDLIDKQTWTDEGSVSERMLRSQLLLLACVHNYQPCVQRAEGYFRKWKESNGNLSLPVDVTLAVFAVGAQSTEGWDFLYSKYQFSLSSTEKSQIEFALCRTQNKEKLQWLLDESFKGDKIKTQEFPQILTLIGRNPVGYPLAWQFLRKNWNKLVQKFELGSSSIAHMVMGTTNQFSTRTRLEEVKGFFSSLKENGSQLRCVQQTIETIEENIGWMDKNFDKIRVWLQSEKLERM
FGF22 binding-2: binders of human FGF22 protein, dose response, FGF22 synaptogenesis inhibitor project, biophysical, thermal shift, cherry-pick retest | shares compounds with FGF22 binding-1 | recombinant FGF22 thermal shift, SYPRO orange fluorescence | thermal shift activity, °C (ΔTm) at 38 µM | 1,000 tested, 2% active | AID 720646, 2013;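 active = fitted rise in melting shift crosses a set limit at or below the top valid dose tested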
SYPRO no-protein: compound-only thermal shift signal without protein, dose response, artefact control for FGF22 binder project, biochemical, cherry-picked samples, RT-PCR instrument; shares compounds with FGF22 binding-1; compound-only SYPRO orange thermal shift counter-screen, no protein; AC50, µM (doses to about 38 µM); 1,000 tested, 2% active;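 active = rising signal whose fitted curve reaches the 0.54 level within the top valid dose, showing a melting point, actives reach about 13 µM in these data; inactive = the rest, including activity in the opposite direction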; note: value is where the raw curve crosses a fixed level and not half-maximal
* hit, by the source's call; ! = a repeat was not active; [ ] = another dose, or the depositor's remark. Rows were chosen to be rich in hits. Some 3.5% of all compounds tested hit in one or more screens of this group.

Screening Nc1ncnc2c1ncn2[C@@H]1O[C@H](CNC(=O)[C@@H](N)Cc2ccccc2)[C@@H](O)[C@H]1O returned HIV Env fusion -5.3, FGF22 binding-1 -0.2, Cneo AK release 0.1, PGC1a acetyl inh 3.5, Ecoli rRNA inh 16.4 and ERAP1 inh -5.5.
C=CCN1C(=O)c2ccc(C(=O)N(C)CC(=O)Nc3c(C)cccc3C)cc2C1=O was read as HIV Env fusion -40.3, FGF22 binding-1 -0.3, Cneo AK release -0.6, Ecoli rRNA inh 17.8 and ERAP1 inh 8.5.
`O=C(O)c1ccc(Cl)c(S(=O)(=O)Nc2ccc(S(=O)(=O)N3CCCC3)cc2)c1` gave FGF22 binding-1 1.4*, Cneo AK release -2.2, PGC1a acetyl inh 9.5, Ecoli rRNA inh 1.2, ERAP1 inh 1.3, FGF22 binding-2 -0.133 and SYPRO no-protein inactive.
CC(NC(=S)Nc1ccc(F)cc1)c1ccccc1 (stereo unspecified) was read as HIV Env fusion -19.4, Cneo AK release 9.7, PGC1a acetyl inh -6.8, Ecoli rRNA inh -6.9 and ERAP1 inh -0.2.
For CCOc1ccc(NC(=O)CC2C(=O)N(c3ccc(OC)cc3)C(=S)N2Cc2ccccn2)cc1 (stereo unspecified) the results were HIV Env fusion -10.1, FGF22 binding-1 2.0*, Cneo AK release 1.2, PGC1a acetyl inh -23.1, Ecoli rRNA inh -7.5, ERAP1 inh 3.4, FGF22 binding-2 -0.188 and SYPRO no-protein inactive.
`C[C@H]1CN([C@@H](C)CO)C(=O)c2cc(NC(=O)CCCCCC(=O)Nc3ccccc3N)ccc2O[C@@H]1CN(C)C(=O)Nc1ccc(F)cc1` gave FGF22 binding-1 0.2, PGC1a acetyl inh 8.0, Ecoli rRNA inh 2.4 and ERAP1 inh 2.1.
C[C@H](CO)N1C[C@H](C)[C@@H](CN(C)C(=O)Nc2ccc3c(c2)OCO3)Oc2c(NC(=O)c3cnccn3)cccc2C1=O was read as FGF22 binding-1 6.3*, Cneo AK release 0.2, PGC1a acetyl inh -10.2, Ecoli rRNA inh 4.5, ERAP1 inh 0.3, FGF22 binding-2 0.054[42 µM] and SYPRO no-protein inactive.
`O=C(CNC(=O)c1cccc(Br)c1)N/N=C/c1cc(Br)cc(Br)c1O` gave HIV Env fusion 12.8, FGF22 binding-1 1.7*, Cneo AK release 3.2, PGC1a acetyl inh -5.3, Ecoli rRNA inh 13.1, ERAP1 inh -2.4, FGF22 binding-2 -0.137 and SYPRO no-protein inactive.
Screening O=C(N[C@@H]1C=C[C@@H](CC(=O)N2CCCCC2)O[C@@H]1CO)c1cccc(F)c1 returned HIV Env fusion -9.4[16.7 µM], FGF22 binding-1 1.8*, Cneo AK release -1.1, PGC1a acetyl inh -8.6, Ecoli rRNA inh 3.2, ERAP1 inh 0.6, FGF22 binding-2 -0.09[42 µM] and SYPRO no-protein inactive.
`Oc1ccc(-c2csc(Nc3ccccn3)n2)c(O)c1` gave HIV Env fusion -214.0, FGF22 binding-1 2.8*, Cneo AK release -4.2, PGC1a acetyl inh 8.9, Ecoli rRNA inh -3.5, ERAP1 inh 7.7, FGF22 binding-2 -0.051 and SYPRO no-protein 11.4µM*.
For C[C@H]1CN([C@@H](C)CO)C(=O)c2cc(NC(=O)CCC(F)(F)F)ccc2O[C@H]1CN(C)CC1CC1 the results were HIV Env fusion 8.0[16.7 µM], FGF22 binding-1 1.8*, Cneo AK release -6.8, Ecoli rRNA inh 3.2, ERAP1 inh -2.0, FGF22 binding-2 0.097[10 µM] and SYPRO no-protein inactive.
O=C(N[C@H]1CC[C@@H](CCNS(=O)(=O)c2ccccc2Cl)O[C@H]1CO)c1ccccc1 was read as HIV Env fusion -33.8[16.7 µM], FGF22 binding-1 0.7, Cneo AK release -0.9, PGC1a acetyl inh -6.7, Ecoli rRNA inh 3.0 and ERAP1 inh 6.0.
`Cc1ccc(S(=O)(=O)N[C@@H]2C=C[C@@H](CC(=O)N3CCc4ccccc4C3)O[C@@H]2CO)cc1` gave HIV Env fusion 4.1[16.7 µM], FGF22 binding-1 1.3*, Cneo AK release -3.7, PGC1a acetyl inh 12.1, Ecoli rRNA inh -4.2, ERAP1 inh -1.6, FGF22 binding-2 0.122 and SYPRO no-protein inactive.
CCC1CCCCN1C(=O)CSc1nnc(-c2ccc(Cl)cc2)o1 (stereo unspecified) was read as HIV Env fusion 18.6, FGF22 binding-1 -0.1, Cneo AK release -0.2, Ecoli rRNA inh 1.4 and ERAP1 inh -0.9.
Nc1sc(-c2ccccc2)c(Cc2ccccc2)c1C(=O)O was read as HIV Env fusion 12.9, FGF22 binding-1 0.3, Ecoli rRNA inh 3.1 and ERAP1 inh -1.8.
For CCCCc1c(C)c(C#N)c2nc3ccccc3n2c1NCCN(C)C the results were HIV Env fusion -3.6, FGF22 binding-1 -0.1, Cneo AK release 5.7, PGC1a acetyl inh 25.0, Ecoli rRNA inh -1.6 and ERAP1 inh -9.9.
COc1cc2cc(NC(C)=O)cc(NCc3ccccc3)c2cc1OC was read as HIV Env fusion -29.8, FGF22 binding-1 1.5*, Cneo AK release 0.7, Ecoli rRNA inh 6.3, ERAP1 inh 1.3, FGF22 binding-2 0.426 and SYPRO no-protein inactive.
CN1CCN(C(=O)C[C@H]2C[C@H]3c4cc(NC(=O)C5CCC5)ccc4O[C@H]3[C@@H](CO)O2)CC1 was read as HIV Env fusion 6.3[16.7 µM], FGF22 binding-1 0.3, Cneo AK release 7.4, PGC1a acetyl inh -4.5, Ecoli rRNA inh 3.6 and ERAP1 inh -1.8.
Screening O=C(COC(=O)/C=C/c1ccc(OC(F)F)cc1)NC1CCCCCCC1 returned HIV Env fusion -28.6, FGF22 binding-1 0.0, Ecoli rRNA inh 9.2 and ERAP1 inh 0.0.
For O=C(Cc1ccc(Br)cc1)NCCc1ccc(F)cc1 the results were HIV Env fusion 6.5, FGF22 binding-1 0.0, Cneo AK release -0.1, PGC1a acetyl inh -6.5, Ecoli rRNA inh -6.6 and ERAP1 inh -0.4.
